ChEMBL document CHEMBL2086296, “Synthesis of novel quinoline-2-one based chalcones of potential anti-tumor activity” (Eur J Med Chem, 2012)

Legend:
[1] = test system: NCI-H322M; experiment: Cytotoxicity against human NCI-H322M cells after 24 hrs by SRB assay; assay type: cell-based
Outline: (§1)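 NCI 60-cell screen. Cells grown in RPMI 1640 with 5% FBS and 2 mM L-glutamine, seeded at 5,000–40,000 cells/well, preincubated 24 h at 37 °C in 5% CO2. Drug stock in DMSO, diluted in medium with gentamicin; five final concentrations, 100, 10, 1.0, 0.1 and […]. Time-zero plates were TCA-fixed. Protein read by SRB staining; GI50, TGI and LC50 taken relative to time-zero.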

[2] = test system: A498; experiment: (§2) Cytotoxicity against human A498 cells after 24 hrs by SRB assay; assay type: cell-based; settings: a498, 24 h; outline: as §1
[3] = test system: K562; experiment: (§3) Cytotoxicity against human K562 cells after 24 hrs by SRB assay; assay type: cell-based; settings: k562, 24 h; outline: as §1
[4] = test system: PC-3; experiment: (§4) Cytotoxicity against human PC3 cells after 24 hrs by SRB assay; assay type: cell-based; settings: pc-3, 24 h; outline: as §1
[5] = test system: PC-3; experiment: as §4; assay type: functional; settings: PC-3, 24 h
Outline: (§5)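 NCI 60-line screen. Cells in RPMI 1640 with 5% FBS and 2 mM L-glutamine, seeded at 5,000–40,000 cells/well by doubling time, then incubated 24 h at 37 °C, 5% CO2 before dosing. Time-zero plates fixed with TCA at drug addition. DMSO stocks diluted in medium with gentamicin to five concentrations, […]. Protein read by SRB staining. GI50, TGI and LC50 derived relative to control and time-zero.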

[6] = test system: A498; experiment: as §2; assay type: functional; settings: A498, 24 h; outline: as §5
[7] = test system: K562; experiment: as §3; assay type: functional; settings: K562, 24 h; outline: as §5
[8] = test system: Mus musculus; experiment: Acute toxicity in athymic nude mouse assessed as weight loss up to 400 mg/kg, ip after 2 weeks; assay type: organism-based; set-up: dose 400 mg/kg, route intraperitoneal; settings: in vivo, 336 h
Outline: (§6)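 Single ip injection in athymic nude mice, one mouse per dose at 400, 200 and 100 mg/kg, dosed at 0.1 mL/10 g body weight, with feed and water ad libitum. Animals observed for 2 weeks and sacrificed on >20% body weight loss or other signs of significant toxicity. If all three were sacrificed, 50, 25 and 12.5 mg/kg were tested next.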

[9] = test system: Mus musculus; experiment: Acute toxicity in athymic nude mouse assessed as mortality up to 400 mg/kg, ip after 2 weeks; assay type: organism-based; set-up: dose 400 mg/kg, route intraperitoneal; settings: in vivo, 336 h; outline: as §6

Row | Structure (SMILES) | LC50 [1] [µM] | LC50 [2] [µM] | LC50 [3] [µM] | LC50 [4] [µM] | GI50 [5] [µM] | TGI [5] [µM] | GI50 [6] [µM] | TGI [6] [µM] | GI50 [7] [µM] | TGI [7] [µM] | Activity [8] | Activity [9]
1 | O=C(/C=C/c1cc2ccccc2[nH]c1=O)c1ccc(Cl)cc1 | > 100 | – | – | – | – | – | – | – | – | – | – | –
2 | O=C(/C=C/c1cc2ccccc2[nH]c1=O)c1ccc(O)cc1 | 55.5 | 47.8 | > 100 | > 100 | 5.39 | 55.3 | 8.44 | 21.3 | 3.89 | > 100 | – | –
3 | O=C(/C=C/c1cc2ccccc2[nH]c1=O)/C=C/c1cc2ccccc2[nH]c1=O | – | – | – | – | – | – | – | – | – | – | Non-toxic | Non-toxic
